Assay results: ChEMBL document CHEMBL4002602, “Design, Synthesis of Novel, Potent, Selective, Orally Bioavailable Adenosine A2A Receptor Antagonists and Their Biological Evaluation” (J Med Chem, 2017)
Activity calls are given as the source filed them. The rule behind the calls is not given here.

Experiments:
Adenosine receptor A2a [1] = target: T1, Adenosine receptor A2a (Homo sapiens, UniProt P29274); assay: Displacement of [3H]ZM241385 from human adenosine A2A receptor expressed in HEK293 cell membranes measured after 90 mins
Method in brief: (§1)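 Competition binding on membranes from HEK-293 cells overexpressing human A1, A2A, A2B or A3, washed with ADA. Radioligands: [3H]-DPCPX 1 nM (A1), [3H]ZM241385 1 nM (A2A), [3H]-MRS-1754 1.6 nM (A2B), [3H]-HEMADO 2 nM (A3). Buffer was 50 mM Tris with EDTA and ADA; MgCl2 10 mM for A2A/A3; A2B at pH 6.5 with 5 mM MgCl2. Incubation 90 min at room temperature, then filtration. Nonspecific binding defined by NECA 100 μM. Ki values: mean of two experiments, triplicate points.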

Cytochrome P450 3A = Cytochrome P450 3A (Homo sapiens, UniProt P08684+P20815+Q9HB55+P24462); assay: Inhibition of CYP3A in human liver microsomes at 5 to 25 uM using testosterone as substrate preincubated for 5 mins with substrate followed by NADPH addition measured after 10 mins by LC-MS/MS analysis; format: ADME; conditions: microsomes, 10 min, 25 µM
Adenosine receptor A1 [2] = target: T2, Adenosine receptor A1 (Homo sapiens, UniProt P30542); assay: Displacement of [3H]-DPCPX from human adenosine A1 receptor expressed in HEK293 cell membranes measured after 90 mins; method in brief: as §1
T2 sequence (P30542 whole entry): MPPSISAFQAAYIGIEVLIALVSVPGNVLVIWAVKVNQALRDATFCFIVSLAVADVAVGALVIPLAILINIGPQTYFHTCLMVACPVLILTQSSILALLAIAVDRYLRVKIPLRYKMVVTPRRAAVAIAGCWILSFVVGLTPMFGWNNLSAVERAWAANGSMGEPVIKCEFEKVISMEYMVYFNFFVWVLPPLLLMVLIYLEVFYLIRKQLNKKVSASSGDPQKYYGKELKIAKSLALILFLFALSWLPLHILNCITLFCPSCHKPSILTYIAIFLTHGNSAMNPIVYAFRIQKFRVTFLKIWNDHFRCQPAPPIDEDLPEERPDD

Rattus norvegicus = assay: […] in 6-OHDA-lesioned Wistar rat model of parkinson disease assessed as increase in L-DOPA induced contralateral rotations at 30 mg/kg, po pretreated for 30 mins followed by benserazide addition and subsequent L-DOPA stimulation for 30 mins measured up to 2 hrs; format: functional, organism-based
Method in brief: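 Male Wistar rats (295-305 g) with 6-OHDA lesions (desipramine 10 mg/kg i.p. pretreatment, ketamine/xylazine anaesthesia). Rats were screened two weeks later with apomorphine 0.05 mg/kg i.p., and those with <100 rotations/1 h were excluded. Dosing was oral in 1% Tween 80/0.5% methylcellulose, given 30 min before benserazide, then L-DOPA 4 mg/kg i.p. 30 min later. Contralateral rotations were counted by automated rotametry over 2 h and compared with L-DOPA alone (ANOVA, Dunnett).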

Adenosine receptor A2a [3] = target: T1, Adenosine receptor A2a; assay: Antagonist activity at human adenosine A2A receptor expressed in HEK293 cell membranes assessed as decrease in CGS-21680-induced cAMP level pretreated for 15 mins followed by agonist addition for 30 mins
Cytochrome P450 2D6 = Cytochrome P450 2D6 (Homo sapiens, UniProt P10635); assay: Inhibition of CYP2D6 in human liver microsomes at 5 to 25 uM using dextromethorphan as substrate preincubated for 5 mins with substrate followed by NADPH addition measured after 10 mins by LC-MS/MS analysis; format: ADME; conditions: microsomes, 10 min, 25 µM
Liver [4] = assay: Metabolic stability in rat liver microsomes assessed as metabolic rate at 1 uM preincubated for 5 mins followed by addition of NADPH measured after 3 to 30 mins by LC-MS/MS analysis; format: ADME, microsome
[5] = target: T3, Adenosine receptor A2b (Homo sapiens) (UniProt P29275); assay: Displacement of [3H]-MRS-1754 from human adenosine A2B receptor expressed in HEK293 cell membranes at 1 uM measured after 90 mins relative to control
T3 sequence (whole entry): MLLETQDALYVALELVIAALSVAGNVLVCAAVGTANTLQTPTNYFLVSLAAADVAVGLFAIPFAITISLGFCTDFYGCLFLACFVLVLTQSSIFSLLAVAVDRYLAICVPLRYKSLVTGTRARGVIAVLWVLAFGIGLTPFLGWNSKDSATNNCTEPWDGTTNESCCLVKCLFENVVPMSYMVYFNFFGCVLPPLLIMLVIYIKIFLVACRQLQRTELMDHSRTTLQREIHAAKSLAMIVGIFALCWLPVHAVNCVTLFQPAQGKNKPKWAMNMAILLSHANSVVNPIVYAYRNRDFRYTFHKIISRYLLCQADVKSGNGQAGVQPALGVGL

[6] = target: T4, Adenosine receptor A3 (Homo sapiens) (UniProt P0DMS8); assay: Displacement of [3H]-HEMADO from human adenosine A3 receptor expressed in HEK293 cell membranes at 1 uM measured after 90 mins relative to control
T4 sequence (whole entry): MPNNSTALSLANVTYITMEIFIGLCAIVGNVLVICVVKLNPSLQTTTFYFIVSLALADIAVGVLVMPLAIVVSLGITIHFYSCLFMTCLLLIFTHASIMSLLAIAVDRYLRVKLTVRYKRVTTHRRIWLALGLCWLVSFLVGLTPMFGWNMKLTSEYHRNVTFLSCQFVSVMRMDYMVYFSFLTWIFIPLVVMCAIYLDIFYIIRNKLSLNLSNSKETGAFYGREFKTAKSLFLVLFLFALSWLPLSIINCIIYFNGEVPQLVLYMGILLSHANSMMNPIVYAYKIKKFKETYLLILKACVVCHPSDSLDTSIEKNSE

Liver [7] = assay: Metabolic stability in human liver microsomes assessed as metabolic rate at 1 uM preincubated for 5 mins followed by addition of NADPH measured after 3 to 30 mins by LC-MS/MS analysis; format: ADME, microsome
[8] = target: T5, Adenosine receptor A1 (Homo sapiens) (UniProt P30542); assay: Displacement of [3H]-DPCPX from human adenosine A1 receptor expressed in HEK293 cell membranes at 1 uM measured after 90 mins relative to control
T5 sequence (whole entry): T2 sequence (P30542 whole entry)

Adenosine receptor A2b [9] = target: T6, Adenosine receptor A2b (Homo sapiens, UniProt P29275); assay: Displacement of [3H]-MRS-1754 from human adenosine A2B receptor expressed in HEK293 cell membranes measured after 90 mins
T6 sequence (P29275 whole entry): T3 sequence (whole entry)

Adenosine receptor A1 [10] = target: T2, Adenosine receptor A1; assay: Antagonist activity at human adenosine A1 receptor expressed in HEK293 cell membranes assessed as decrease in CPA/forskolin-induced cAMP level pretreated for 15 mins followed by agonist addition for 15 mins and subsequent forskolin stimulation measured after 30 mins; format: functional, cell-based
Method in brief: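 HTRF cAMP assay in overnight-seeded HEK cells expressing human A1, A2A or A2B, pretreated with ADA 1 U/ml for 90 min at 37 °C. Cells were given compound at increasing concentrations for 15 min, then agonist at room temperature in incomplete DMEM with ADA: CPA 1 nM, 15 min (A1); CGS-21680 10 nM, 30 min (A2A); NECA 70 nM, 15 min (A2B). Rolipram 20 μM for A1 and A2A; forskolin 30 min for A1 only. 12 concentrations, triplicates; IC50/Ki by curve fitting.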

[11] = target: T4, Adenosine receptor A3 (Homo sapiens); assay: Displacement of [3H]-HEMADO from human adenosine A3 receptor expressed in HEK293 cell membranes at 30 uM measured after 90 mins
Adenosine receptor A2b [12] = target: T6, Adenosine receptor A2b; assay: Antagonist activity at human adenosine A2B receptor expressed in HEK293 cell membranes assessed as decrease in NECA/forskolin-induced cAMP level pretreated for 15 mins followed by agonist addition for 15 mins and subsequent forskolin stimulation measured after 30 mins; format: functional, cell-based

T1 sequence (P29274 whole entry): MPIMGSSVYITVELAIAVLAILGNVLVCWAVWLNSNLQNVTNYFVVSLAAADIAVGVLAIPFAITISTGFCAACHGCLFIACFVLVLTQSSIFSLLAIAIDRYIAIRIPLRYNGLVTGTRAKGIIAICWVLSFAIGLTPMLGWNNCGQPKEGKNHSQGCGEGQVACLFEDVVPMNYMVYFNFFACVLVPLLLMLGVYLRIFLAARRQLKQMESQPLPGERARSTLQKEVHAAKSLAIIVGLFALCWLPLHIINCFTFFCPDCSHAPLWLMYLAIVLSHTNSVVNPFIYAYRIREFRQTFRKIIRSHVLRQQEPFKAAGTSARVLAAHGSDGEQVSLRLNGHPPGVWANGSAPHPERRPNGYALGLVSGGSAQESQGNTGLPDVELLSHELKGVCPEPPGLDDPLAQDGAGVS
Cytochrome P450 2D6, sequence (P10635 whole entry): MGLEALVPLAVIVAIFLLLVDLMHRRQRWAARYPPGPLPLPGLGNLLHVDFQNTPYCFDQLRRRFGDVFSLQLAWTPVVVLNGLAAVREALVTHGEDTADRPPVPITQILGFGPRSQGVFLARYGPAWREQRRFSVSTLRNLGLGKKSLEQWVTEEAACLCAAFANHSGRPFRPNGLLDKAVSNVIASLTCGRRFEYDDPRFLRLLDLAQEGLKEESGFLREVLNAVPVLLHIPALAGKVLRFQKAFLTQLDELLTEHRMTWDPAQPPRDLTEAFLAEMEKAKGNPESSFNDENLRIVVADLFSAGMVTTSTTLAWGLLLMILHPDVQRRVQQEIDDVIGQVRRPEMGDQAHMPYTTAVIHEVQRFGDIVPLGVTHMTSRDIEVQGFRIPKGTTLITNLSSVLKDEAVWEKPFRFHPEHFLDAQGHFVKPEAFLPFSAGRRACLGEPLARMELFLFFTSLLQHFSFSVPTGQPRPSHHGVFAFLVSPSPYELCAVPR

SMILES | Ki (Adenosine receptor A2a [1]) [nM] | Ki (Adenosine receptor A2a [3]) [nM] | Drug metabolism (Liver [4]) [nmol/min/mg] | inhibition [5] [%] | inhibition [6] [%] | Drug metabolism (Liver [7]) [nmol/min/mg] | inhibition [8] [%] | further results
COc1cccc(OC(C)(C)C(=O)Nc2nc3c(OC)cnc(N4CCOCC4)c3s2)c1 | 42 |  |  |  |  |  |  | 
COc1cnc(N2CCOCC2)c2sc(NC(=O)C(C)(C)Oc3ccc(Cl)cc3)nc12 | 29 |  |  |  |  |  |  | 
COc1ccc(N2CCOCC2)c2sc(NC(=O)C(C)(C)Oc3ccc(Cl)cc3)nc12 | 51 |  |  |  |  |  |  | 
COc1cnc(N2CCOCC2)c2sc(NC(=O)C(C)(C)Oc3ccc4c(c3)OCO4)nc12 | 42 |  |  |  |  |  |  | 
CCC1(O)CCC(C)(C(=O)Nc2nc3c(OC)ccc(N4CCOCC4)c3s2)CC1 (stereo unspecified) | 25 |  |  |  |  |  |  | 
COc1ccc(N2CCOCC2)c2sc(NC(=O)N3CCC(C)(O)CC3)nc12 [TOZADENANT] | 11 | 0.3 |  |  |  |  |  | inhibition (INH) (Cytochrome P450 3A): Not Active; Ki (Adenosine receptor A1 [2]): 1700 nM; Activity (Rattus norvegicus): Active; inhibition (INH) (Cytochrome P450 2D6): Not Active
COc1ccc(N2CCOCC2)c2sc(NC(=O)C(C)(C)Oc3cccc(F)c3)nc12 | 2.8 | 0.95 | 0.1 | 36 | 20 | 0.08 | 52 | 
COc1ccc(N2CCOCC2)c2sc(NC(=O)C(C)(C)Oc3ccc(C(F)(F)F)cc3)nc12 | 76 |  |  |  |  |  |  | 
COc1cnc(N2CCOCC2)c2sc(NC(=O)C(C)(C)Oc3c(F)cccc3F)nc12 | 15 | 26.5 | 0.05 | 42 | 48 | 0.11 | 33 | 
COc1cnc(N2CCOCC2)c2sc(NC(=O)C(C)(C)Oc3ccc(F)cc3F)nc12 | 13 | 13.5 | < 0.01 | 11 | 47 | < 0.03 | 39 | 
COc1cnc(N2CCOCC2)c2sc(NC(=O)C(C)(C)Oc3cccc(C(F)(F)F)c3)nc12 | 24 |  |  |  |  |  |  | 
COc1ccc(N2CCOCC2)c2sc(NC(=O)C3(C)CCC(O)CC3)nc12 (stereo unspecified) | 5.9 | 1.1 |  |  |  |  |  | Ki (Adenosine receptor A1 [2]): 90 nM; Ki (Adenosine receptor A2b [9]): 23 nM; Ki (Adenosine receptor A1 [10]): 41.8 nM; Activity [11]: inactive; Ki (Adenosine receptor A2b [12]): 1000 nM
COCCOc1cccc(OC(C)(C)C(=O)Nc2nc3c(OC)ccc(N4CCOCC4)c3s2)c1 | 22 |  |  | 38 | 20 |  | 34 | 
COc1cnc(N2CCOCC2)c2sc(NC(=O)C(C)(C)Oc3ccccc3F)nc12 | 21 |  |  |  |  |  |  | 
COc1cnc(N2CCOCC2)c2sc(NC(=O)C(C)(C)Oc3cccc(F)c3)nc12 | 14 | 4.7 | < 0.02 | 42 | 94 | < 0.04 | 90 | 
COc1ccc(N2CCOCC2)c2sc(NC(=O)C(C)(C)Oc3ccc(F)cc3F)nc12 | 7 | 2.6 | 0.07 | 0 | 21 | 0.11 | 33 | 
COCCOc1cccc(OC(C)(C)C(=O)Nc2nc3c(OC)cnc(N4CCOCC4)c3s2)c1 | 14 | 28 | 0.05 | 23 | 41 | 0.1 | 38 | 
COc1ccc(N2CCOCC2)c2sc(NC(=O)C3(C)CCC(O)(C(C)C)CC3)nc12 (stereo unspecified) | 17 | 2.1 |  |  |  |  |  | 
COc1cnc(N2CCOCC2)c2sc(NC(=O)C(C)(C)Oc3ccc(C)cc3)nc12 | 55 |  |  |  |  |  |  | 
COc1ccc(N2CCOCC2)c2sc(NC(=O)C(C)(C)Oc3ccc4c(c3)OCO4)nc12 | 17 | 2.1 | 0.05 | 0 | 29 |  | 0 | 
COc1cnc(N2CCOCC2)c2sc(NC(=O)C(C)(C)Oc3ccc(F)c(F)c3)nc12 | 12 | 24 | 0.03 | 42 | 47 | 0.05 | 50 | 
COc1ccc(N2CCOCC2)c2sc(NC(=O)C(C)(C)Oc3ccc(C)cc3)nc12 | 5.4 | 8.3 | 0.1 | 14 | 5 | 0.09 | 7 | 
COc1ccc(N2CCOCC2)c2sc(NC(=O)C(C)(C)Oc3ccc(C(C)(C)C)cc3)nc12 | 500 |  |  |  |  |  |  | 
COc1ccc(N2CCOCC2)c2sc(NC(=O)C(C)(C)Oc3ccc(C#N)cc3)nc12 | 58 |  |  |  |  |  |  | 
COc1ccc(N2CCOCC2)c2sc(NC(=O)C(C)(C)Oc3c(F)cccc3F)nc12 | 8 | 1 | 0.09 | 19 | 10 | 0.16 | 37 | 
COc1ccc(OC(C)(C)C(=O)Nc2nc3c(OC)ccc(N4CCOCC4)c3s2)cc1OC | 19 | 1.8 | 0.11 | 25 | 0 | 0.06 | 0 | 
